Source: ChEMBL document CHEMBL1817551, “Design of small molecule inhibitors of acetyl-CoA carboxylase 1 and 2 showing reduction of hepatic malonyl-CoA levels in vivo in obese Zucker rats” (Bioorg Med Chem, 2011)
Converted amounts (≈) assume the structure as drawn.

Key:
[1] = Lipophilicity, log D of the compound; assay type: physicochemical; conditions: octanol/water
Acetyl-CoA carboxylase 2 = Acetyl-CoA carboxylase 2 (Homo sapiens, UniProt O00763); experiment: Inhibition of human recombinant his-tagged ACC2 expressed in baculovirus/Sf9 cell assessed as inorganic phosphate formation […] measured after 1.5 hrs by Malachite green reagent method
Acetyl-CoA carboxylase 1 [2] = target: Acetyl-CoA carboxylase 1 (Homo sapiens, UniProt Q13085); experiment: Inhibition of human recombinant his-tagged ACC1 expressed in baculovirus/Sf9 cell assessed as inorganic phosphate formation […] measured after 1.5 hrs by Malachite green reagent method
Homo sapiens = organism: Homo sapiens; experiment: Ratio IC50 for human ACC2 to IC50 for human ACC1
[3] = Solubility of the compound after 16 hrs by LC-UV/MS analysis; assay type: physicochemical
[4] = Intrinsic clearance in human liver microsome at 1 uM after 30 mins by LC-UV/MS analysis; assay type: ADME; conditions: liver microsomes
CYP1A2 = target: T1, CYP1A2 (Homo sapiens, UniProt P05177); experiment: Inhibition of CYP1A2 at 13 uM; assay type: ADME
T1 sequence (P05177 whole entry): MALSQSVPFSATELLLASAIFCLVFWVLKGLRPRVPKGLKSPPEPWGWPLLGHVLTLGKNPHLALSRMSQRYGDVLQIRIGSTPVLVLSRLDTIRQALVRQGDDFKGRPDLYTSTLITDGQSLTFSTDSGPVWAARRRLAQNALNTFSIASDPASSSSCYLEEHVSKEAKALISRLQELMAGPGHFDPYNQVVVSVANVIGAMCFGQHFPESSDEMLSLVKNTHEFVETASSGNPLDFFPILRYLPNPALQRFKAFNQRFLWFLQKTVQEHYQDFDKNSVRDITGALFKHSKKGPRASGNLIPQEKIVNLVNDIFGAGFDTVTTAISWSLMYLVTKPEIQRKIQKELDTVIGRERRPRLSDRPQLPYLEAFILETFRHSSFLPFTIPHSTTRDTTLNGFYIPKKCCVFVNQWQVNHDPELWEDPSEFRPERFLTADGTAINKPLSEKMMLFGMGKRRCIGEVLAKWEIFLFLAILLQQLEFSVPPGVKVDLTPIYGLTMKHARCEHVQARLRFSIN

CYP2C9 = CYP2C9 (Homo sapiens, UniProt P11712); experiment: Inhibition of CYP2C9 at 13 uM; assay type: ADME
CYP3A4 = CYP3A4 (Homo sapiens, UniProt P08684); experiment: Inhibition of CYP3A4 at 13 uM; assay type: ADME
CYP2D6 = CYP2D6 (Homo sapiens, UniProt P10635); experiment: Inhibition of CYP2D6 at 13 uM; assay type: ADME
CYP2C19 = CYP2C19 (Homo sapiens, UniProt P33261); experiment: Inhibition of CYP2C19 at 13 uM; assay type: ADME
Rattus norvegicus [5] = experiment: Antiobesity activity in obese Zucker rat assessed as reduction in hepatic malonyl-coA level, iv administered 2 hrs; assay type: functional; parameters: scale not given: the % may be the effect or the level left
Outline: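 Obese Zucker rats were anaesthetized with Inactin (180 mg/kg ip), tracheotomized and fitted with carotid and jugular catheters. After 1.5 h post-surgery stabilization at 37.5 °C, compound or vehicle was infused iv; lean vehicle controls were included. Hepatic malonyl-CoA was measured by ion-pair HPLC–negative ESI MS/MS against a ¹³C₃ internal standard and related to plasma free exposure (fu×Cp/rat ACC2 IC50).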

[6] = Apparent permeability from apical to basolateral side of human Caco2 cells at pH 7.4 by LCMS; assay type: ADME, cell-based; conditions: Caco-2, pH 7.4
Cytochrome P450 3A4 = Cytochrome P450 3A4 (Homo sapiens, UniProt P08684); experiment: Inhibition of CYP3A4; assay type: ADME
Cytochrome P450 1A2 = target: T2, Cytochrome P450 1A2 (Homo sapiens, UniProt P05177); experiment: Inhibition of CYP1A2; assay type: ADME
T2 sequence (P05177 whole entry): T1 sequence (P05177 whole entry)

[7] = Clearance in Sprague-Dawley rat at 3 to 5 umol/kg, iv; assay type: ADME, organism-based; conditions: in vivo
Cytochrome P450 2C9 = Cytochrome P450 2C9 (Homo sapiens, UniProt P11712); experiment: Inhibition of CYP2C9; assay type: ADME
[8] = Oral bioavailability in C57BL/6 mouse at 33 umol/kg; assay type: ADME, organism-based; conditions: in vivo
[9] = Half life in C57BL/6 mouse at 33 umol/kg, po; assay type: ADME, organism-based; conditions: in vivo
[10] = Volume of distribution in C57BL/6 mouse at 33 umol/kg, iv and po; assay type: ADME, organism-based; conditions: in vivo
[11] = Clearance in C57BL/6 mouse at 33 umol/kg, iv and po; assay type: ADME, organism-based; conditions: in vivo
Rattus norvegicus [12] = experiment: Ratio of […] to fraction unbound in Sprague-Dawley rat at 3 to 5 umol/kg, iv; assay type: ADME, organism-based; conditions: in vivo
[13] = Fraction unbound in human plasma at 10 uM after 18 hrs by equilibrium dialysis method; assay type: ADME, cell-free
[14] = Fraction unbound in rat plasma at 10 uM after 18 hrs by equilibrium dialysis method; assay type: ADME, cell-free
[15] = Clearance in C57BL/6 mouse at 5 umol/kg, iv and 10 umol/kg, po; assay type: ADME, organism-based; conditions: in vivo
[16] = Oral bioavailability in C57BL/6 mouse at 10 umol/kg; assay type: ADME, organism-based; conditions: in vivo
[17] = target: Acetyl-Coenzyme A carboxylase 2 (Rattus norvegicus, UniProt Q1HEC0); experiment: Inhibition of ACC2 […] preincubated for 15 mins measured after 1.5 hrs using Malachite green reagent method
Acetyl-CoA carboxylase 1 [18] = target: Acetyl-CoA carboxylase 1 (Rattus norvegicus, UniProt P11497); experiment: Inhibition of rat ACC1 assessed as inorganic phosphate generation preincubated for 5 mins measured after 1.5 hrs using Malachite green reagent method
[19] = Half life in C57BL/6 mouse at 10 umol/kg, po; assay type: ADME, organism-based; conditions: in vivo
[20] = Volume of distribution in C57BL/6 mouse at 5 umol/kg, iv and 10 umol/kg, po; assay type: ADME, organism-based; conditions: in vivo

Chain of Acetyl-CoA carboxylase 2 (O00763 whole entry): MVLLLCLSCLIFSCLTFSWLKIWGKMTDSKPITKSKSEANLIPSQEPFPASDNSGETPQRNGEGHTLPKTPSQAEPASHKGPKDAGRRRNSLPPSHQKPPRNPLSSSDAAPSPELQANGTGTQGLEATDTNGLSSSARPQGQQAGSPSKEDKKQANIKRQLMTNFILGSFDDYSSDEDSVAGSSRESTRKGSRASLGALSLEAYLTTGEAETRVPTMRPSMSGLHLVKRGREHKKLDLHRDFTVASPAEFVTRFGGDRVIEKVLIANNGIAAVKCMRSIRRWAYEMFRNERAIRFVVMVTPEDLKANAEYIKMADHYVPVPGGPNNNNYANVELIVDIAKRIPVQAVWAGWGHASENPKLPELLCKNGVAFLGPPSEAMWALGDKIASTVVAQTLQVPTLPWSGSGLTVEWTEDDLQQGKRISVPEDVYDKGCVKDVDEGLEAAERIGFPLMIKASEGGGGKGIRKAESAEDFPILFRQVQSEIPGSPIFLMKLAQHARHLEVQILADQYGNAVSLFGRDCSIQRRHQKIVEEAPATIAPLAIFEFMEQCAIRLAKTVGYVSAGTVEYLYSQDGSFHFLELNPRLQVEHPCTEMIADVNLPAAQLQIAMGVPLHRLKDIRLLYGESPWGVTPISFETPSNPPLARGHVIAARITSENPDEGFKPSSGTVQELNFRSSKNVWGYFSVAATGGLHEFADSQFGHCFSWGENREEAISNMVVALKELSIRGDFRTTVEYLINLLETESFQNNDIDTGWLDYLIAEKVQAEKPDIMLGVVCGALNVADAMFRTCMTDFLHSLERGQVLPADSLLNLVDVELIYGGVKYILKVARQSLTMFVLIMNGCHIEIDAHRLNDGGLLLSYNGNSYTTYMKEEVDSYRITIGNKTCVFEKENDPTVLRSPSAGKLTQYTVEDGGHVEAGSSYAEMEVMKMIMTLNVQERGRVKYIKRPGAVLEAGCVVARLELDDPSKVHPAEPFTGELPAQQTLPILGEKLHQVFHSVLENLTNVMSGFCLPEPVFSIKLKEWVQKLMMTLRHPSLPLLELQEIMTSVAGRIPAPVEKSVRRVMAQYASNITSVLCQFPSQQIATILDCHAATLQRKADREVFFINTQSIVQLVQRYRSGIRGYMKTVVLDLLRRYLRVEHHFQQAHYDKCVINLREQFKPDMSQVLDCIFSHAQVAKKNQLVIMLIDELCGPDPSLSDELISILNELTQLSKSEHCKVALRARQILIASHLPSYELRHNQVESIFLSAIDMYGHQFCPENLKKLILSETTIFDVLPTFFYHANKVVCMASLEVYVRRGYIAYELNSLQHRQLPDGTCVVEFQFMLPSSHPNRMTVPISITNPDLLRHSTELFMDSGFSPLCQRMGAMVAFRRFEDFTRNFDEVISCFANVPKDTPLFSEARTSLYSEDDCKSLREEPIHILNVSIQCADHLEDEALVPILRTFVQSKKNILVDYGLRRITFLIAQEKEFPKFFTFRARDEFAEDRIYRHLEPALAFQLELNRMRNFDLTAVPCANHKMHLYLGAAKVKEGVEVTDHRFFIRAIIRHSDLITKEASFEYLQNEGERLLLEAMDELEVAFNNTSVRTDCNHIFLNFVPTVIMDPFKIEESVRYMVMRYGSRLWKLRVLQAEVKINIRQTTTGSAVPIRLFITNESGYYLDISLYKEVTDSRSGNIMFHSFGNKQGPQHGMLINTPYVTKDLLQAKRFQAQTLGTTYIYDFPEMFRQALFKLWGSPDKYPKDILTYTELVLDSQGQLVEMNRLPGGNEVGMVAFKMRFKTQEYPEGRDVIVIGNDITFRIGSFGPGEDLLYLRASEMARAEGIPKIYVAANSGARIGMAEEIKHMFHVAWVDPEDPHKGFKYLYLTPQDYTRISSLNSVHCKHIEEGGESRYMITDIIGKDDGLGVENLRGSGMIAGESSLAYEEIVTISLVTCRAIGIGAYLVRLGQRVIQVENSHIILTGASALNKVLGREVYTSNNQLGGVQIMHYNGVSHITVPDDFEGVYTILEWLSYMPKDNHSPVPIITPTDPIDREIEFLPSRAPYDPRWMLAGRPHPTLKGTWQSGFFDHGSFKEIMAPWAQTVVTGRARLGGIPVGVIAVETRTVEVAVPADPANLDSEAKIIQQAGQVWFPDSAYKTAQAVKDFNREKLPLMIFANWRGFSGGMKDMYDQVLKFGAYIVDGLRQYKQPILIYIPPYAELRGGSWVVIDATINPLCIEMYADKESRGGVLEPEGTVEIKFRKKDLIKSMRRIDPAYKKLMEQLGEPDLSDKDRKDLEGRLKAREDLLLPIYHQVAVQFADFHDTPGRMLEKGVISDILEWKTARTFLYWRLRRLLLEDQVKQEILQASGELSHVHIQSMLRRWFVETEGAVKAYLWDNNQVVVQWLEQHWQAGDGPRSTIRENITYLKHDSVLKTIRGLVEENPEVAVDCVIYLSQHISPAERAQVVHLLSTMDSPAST
Chain of Cytochrome P450 2C9 (P11712 whole entry): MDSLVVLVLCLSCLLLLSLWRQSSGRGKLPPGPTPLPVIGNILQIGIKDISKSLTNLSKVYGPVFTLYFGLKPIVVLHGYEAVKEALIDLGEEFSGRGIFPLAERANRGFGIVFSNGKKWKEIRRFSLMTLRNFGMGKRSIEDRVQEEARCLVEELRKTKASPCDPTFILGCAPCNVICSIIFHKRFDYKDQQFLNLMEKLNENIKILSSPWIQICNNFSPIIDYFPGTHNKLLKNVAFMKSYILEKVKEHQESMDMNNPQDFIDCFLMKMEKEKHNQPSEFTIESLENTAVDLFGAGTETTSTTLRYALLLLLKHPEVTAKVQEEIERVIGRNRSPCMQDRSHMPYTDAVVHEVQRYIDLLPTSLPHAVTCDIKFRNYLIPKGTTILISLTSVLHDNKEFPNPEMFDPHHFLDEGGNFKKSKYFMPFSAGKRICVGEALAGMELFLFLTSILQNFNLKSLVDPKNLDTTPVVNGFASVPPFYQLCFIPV
Chain of CYP2C9 (P11712 whole entry): as above
Chain of CYP2C19 (P33261 whole entry): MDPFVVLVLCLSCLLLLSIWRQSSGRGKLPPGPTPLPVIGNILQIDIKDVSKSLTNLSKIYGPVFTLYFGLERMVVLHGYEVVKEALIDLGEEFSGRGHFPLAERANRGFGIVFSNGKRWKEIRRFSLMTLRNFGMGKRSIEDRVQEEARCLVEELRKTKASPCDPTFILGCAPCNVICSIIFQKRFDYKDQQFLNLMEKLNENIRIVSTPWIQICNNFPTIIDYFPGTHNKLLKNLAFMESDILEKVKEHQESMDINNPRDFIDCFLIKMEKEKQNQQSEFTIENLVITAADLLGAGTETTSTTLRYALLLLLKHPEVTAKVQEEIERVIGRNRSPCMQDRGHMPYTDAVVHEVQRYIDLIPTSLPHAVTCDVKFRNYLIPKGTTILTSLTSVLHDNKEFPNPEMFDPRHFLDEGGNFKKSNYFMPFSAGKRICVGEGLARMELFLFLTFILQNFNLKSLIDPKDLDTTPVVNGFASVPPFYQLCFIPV
Chain of CYP2D6 (P10635 whole entry): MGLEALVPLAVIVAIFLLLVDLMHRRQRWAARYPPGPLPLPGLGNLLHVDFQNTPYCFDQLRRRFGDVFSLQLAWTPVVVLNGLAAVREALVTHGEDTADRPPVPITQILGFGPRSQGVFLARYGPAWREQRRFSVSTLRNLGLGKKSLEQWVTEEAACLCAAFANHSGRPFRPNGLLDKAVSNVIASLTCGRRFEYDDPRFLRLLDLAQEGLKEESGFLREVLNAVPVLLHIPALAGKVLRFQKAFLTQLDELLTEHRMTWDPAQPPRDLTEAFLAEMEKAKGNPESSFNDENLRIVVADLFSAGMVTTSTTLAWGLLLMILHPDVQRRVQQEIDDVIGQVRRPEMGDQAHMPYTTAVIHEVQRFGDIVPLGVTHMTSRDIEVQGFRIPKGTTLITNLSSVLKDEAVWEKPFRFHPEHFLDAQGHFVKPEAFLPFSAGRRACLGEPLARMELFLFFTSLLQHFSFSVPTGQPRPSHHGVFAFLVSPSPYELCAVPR
Chain of Cytochrome P450 3A4 (P08684 whole entry): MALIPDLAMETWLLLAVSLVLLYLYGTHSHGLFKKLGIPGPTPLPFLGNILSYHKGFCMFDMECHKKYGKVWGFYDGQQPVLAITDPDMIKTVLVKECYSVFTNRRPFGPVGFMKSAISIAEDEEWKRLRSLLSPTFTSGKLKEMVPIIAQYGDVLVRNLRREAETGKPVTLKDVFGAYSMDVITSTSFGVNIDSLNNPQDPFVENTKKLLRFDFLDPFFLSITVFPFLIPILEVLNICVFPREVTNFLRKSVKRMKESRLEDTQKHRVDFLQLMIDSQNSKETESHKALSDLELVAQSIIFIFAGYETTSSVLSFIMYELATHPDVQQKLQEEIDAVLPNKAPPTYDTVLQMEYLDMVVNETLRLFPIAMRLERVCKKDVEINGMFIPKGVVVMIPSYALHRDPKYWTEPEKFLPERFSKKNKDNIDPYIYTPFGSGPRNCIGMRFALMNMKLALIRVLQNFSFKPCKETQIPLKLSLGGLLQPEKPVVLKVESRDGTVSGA
Chain of CYP3A4 (P08684 whole entry): as above

SMILES | logD [1] | IC50 (Acetyl-CoA carboxylase 2) | IC50 (Acetyl-CoA carboxylase 1 [2]) | further results
CN(C)CCC1CCN(c2cc(C(=O)NC[C@H]3CC[C@H](COC(=O)NC(C)(C)C)CC3)c3ccccc3n2)CC1 | 3.6 | 1700 nM | 9900 nM | –
CC(C)(C)OC(=O)NC[C@H]1CC[C@H](CNC(=O)c2cc(N3CCC(CCO)CC3)nc3ccccc23)CC1 | 4.5 | 230 nM | 2300 nM | Ratio IC50 (Homo sapiens): 10
Cc1noc(C)c1-c1cc(C(=O)NC[C@H]2CC[C@H](CNC(=O)OC(C)(C)C)CC2)c2ccccc2n1 | 5 | – | – | –
CN(C)CCC1CCN(c2cc(C(=O)NC[C@H]3CC[C@H](CNC(=O)OC4CCOCC4)CC3)c3ccccc3n2)CC1 | 2.3 | – | – | –
CC(C)(C)OC(=O)NC[C@H]1CC[C@H](CNS(=O)(=O)c2cc(-c3ccccc3)nc3ccccc23)CC1 | – | 690 nM | – | –
O=C(c1cc(-c2ccccc2)nc2ccccc12)N1CCN(Cc2ccc3c(c2)OCO3)CC1 | – | 3600 nM | – | –
CN(C)CCn1cc(-c2cc(C(=O)NC[C@H]3CC[C@H](CNC(=O)OC(C)(C)C)CC3)c3ccccc3n2)cn1 | 3.6 | – | 1300 nM | –
CC(C)(C)OC(=O)NC[C@H]1CC[C@H](CNC(=O)c2cc(-c3ccccc3)nc3[nH]ccc23)CC1 | 4.7 | 780 nM | – | –
Cc1cc(C(=O)NC[C@H]2CC[C@H](CNC(=O)OC(C)(C)C)CC2)cc(-c2ccccc2)n1 | 5.3 | – | – | –
CC(C)(C)OC(=O)NC[C@H]1CC[C@H](CNC(=O)c2cc(-c3ccncc3)nc3ccccc23)CC1 | 4.4 | – | 1100 nM | solubility at 16 h [3]: < 1 µM; microsomal CLint at 1 µM [4]: 146 µL/min/mg
CCOC(=O)NC[C@H]1CC[C@H](CNC(=O)c2cc(N3CCC(CCN(C)C)CC3)nc3ccccc23)CC1 | 2.6 | 1400 nM | 8000 nM | –
CN(C)CCN1CCN(c2cc(C(=O)NC[C@H]3CC[C@H](CNC(=O)OC(C)(C)C)CC3)c3ccccc3n2)CC1 | 3.4 | 730 nM | 5300 nM | inhibition at 13 µM (CYP1A2): < 50%; inhibition at 13 µM (CYP2C9): < 50%; inhibition at 13 µM (CYP3A4): < 50%; inhibition at 13 µM (CYP2D6): < 50%; solubility at 16 h [3]: 73 µM (≈ 40.4 µg/mL); inhibition at 13 µM (CYP2C19): < 50%; microsomal CLint at 1 µM [4]: < 12 µL/min/mg
CC(C)(C)OC(=O)NC[C@H]1CC[C@H](CNS(=O)(=O)c2ccc3ccccc3c2)CC1 | – | 2500 nM | – | –
CC(C)(C)OC(=O)NC[C@H]1CC[C@H](CNC(=O)c2cc(Cl)nc3ccccc23)CC1 | 4.9 | – | – | –
CC(C)(C)OC(=O)NC[C@H]1CC[C@H](CNC(=O)c2ccnc(-c3ccccc3)c2)CC1 | 4.7 | – | – | –
CC(C)(C)OC(=O)NC[C@H]1CC[C@H](CNC(=O)c2cc(-c3cn[nH]c3)nc3ccccc23)CC1 | 3.5 | 570 nM | 2300 nM | –
O=C(c1c2ccccc2cc2ccccc12)N1CCC(N2CCC[C@@H](C(=O)N3CCOCC3)C2)CC1 | – | – | – | Activity (Rattus norvegicus [5]): 50%
CC(C)(C)OC(=O)NC[C@H]1CC[C@H](CNC(=O)c2cc(N3CCNCC3)nc3ccccc23)CC1 | 2.9 | – | 13000 nM | –
CC(C)(C)OC(=O)NC[C@H]1CC[C@H](CNC(=O)c2cc(-c3ccc(CN)cc3)nc3ccccc23)CC1 | 3.2 | – | 1700 nM | –
CC(C)(C)OC(=O)NC[C@H]1CC[C@@H](CNC(=O)c2cc(-c3ccccc3)nc3ccccc23)CC1 | – | 1000 nM | – | –
CC(C)(C)OC(=O)NC[C@H]1CC[C@H](CNC(=O)c2cc(N3CCC(CCN)CC3)nc3ccccc23)CC1 | 3.2 | 89 nM | 780 nM | Papp A→B [6]: 0.5 ×10⁻⁶ cm/s
CN(C)CCOC1CN(c2cc(C(=O)NC[C@H]3CC[C@H](CNC(=O)OC(C)(C)C)CC3)c3ccccc3n2)C1 | 3 | – | – | –
CC(C)(C)OC(=O)NC[C@H]1CC[C@H](CNC(=O)c2cc(-c3cccc(CN)c3)nc3ccccc23)CC1 | 3.4 | 52 nM | 240 nM | IC50 (Cytochrome P450 3A4): 2400 nM; IC50 (Cytochrome P450 1A2): 4000 nM; solubility at 16 h [3]: 8 µM (≈ 4.02 µg/mL); clearance [7]: 104 mL/min/kg; IC50 (Cytochrome P450 2C9): 800 nM; microsomal CLint at 1 µM [4]: 14 µL/min/mg
CN(C)CCC1CCN(c2cc(C(=O)NC[C@H]3CC[C@H](CNC(=O)OCC(C)(C)C)CC3)c3ccccc3n2)CC1 | 4 | 130 nM | 1000 nM | bioavailability [8]: 115%; half-life [9]: 2.9 h; Vd [10]: 9.6 L/kg; clearance [11]: 52 mL/min/kg
CC(C)(C)OC(=O)NC[C@H]1CC[C@H](CNC(=O)c2cc(-c3ccccc3)nc3ccccc23)CC1 | 5.9 | 210 nM | – | Ratio (Rattus norvegicus [12]): 12000; fraction unbound at 18 h, 10 µM [13]: 0.001; solubility at 16 h [3]: < 1 µM; clearance [7]: 60 mL/min/kg; fraction unbound at 18 h, 10 µM [14]: 0.005; microsomal CLint at 1 µM [4]: 124 µL/min/mg
CC(C)(C)OC(=O)NC[C@H]1CC[C@H](CNC(=O)c2cc(N3CCC(CN)CC3)nc3ccccc23)CC1 | 3.2 | 690 nM | 4300 nM | –
CC(C)(C)OC(=O)NC[C@H]1CC[C@H](CNC(=O)c2cc(N3CCC(CCN4CC(O)C4)CC3)nc3ccccc23)CC1 | 3.6 | – | 1000 nM | clearance [15]: 33 mL/min/kg; bioavailability [16]: 135%; IC50 [17]: 150 nM; fraction unbound at 18 h, 10 µM [13]: 0.033; solubility at 16 h [3]: 80 µM (≈ 46.4 µg/mL); clearance [7]: 70 mL/min/kg; IC50 (Acetyl-CoA carboxylase 1 [18]): 250 nM; Activity (Rattus norvegicus [5]): 50%; microsomal CLint at 1 µM [4]: 16 µL/min/mg; half-life [19]: 4.3 h; Vd [20]: 3.6 L/kg
CC(C)(C)OC(=O)NC[C@H]1CC[C@H](CNC(=O)c2cc(-c3ccc(C(=O)O)cc3)nc3ccccc23)CC1 | 2.5 | 750 nM | 2900 nM | –
